Measured values taken from ChEMBL document CHEMBL1821614, “Synthesis and biological evaluation of novel Mannich bases of 2-arylimidazo[2,1-b]benzothiazoles as potential anti-cancer agents” (Eur J Med Chem, 2011).
Calls of active or inactive are those of the source. The calls are words filed in the database; no cut-off is given here.

Tests used:
[1] = system: HeLa; experiment: Cytotoxicity against human HeLa cells at 4 uM after 24 hrs by MTT assay; type: functional, cell-based
Outline: (§1)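 Cells were grown in DMEM with 10% FCS, penicillin and streptomycin at 37 °C under 5% CO2. They were seeded at 10,000 cells/well, left overnight, then treated 24 h. Medium was replaced with fresh medium, MTT was added and plates were held 2 h at 37 °C. Absorbance was read at 570 nm. Single-point runs used 4 µM. Data come from three independent experiments as mean ± S.D.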

[2] = system: HepG2; experiment: Induction of cell cycle arrest in human HepG2 assessed as accumulation at S-phase at 4 uM after 24 hrs by propidium iodide staining based FACS analysis; type: functional
Outline: (§2)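 HepG2 cells were seeded at 5 × 10^5 per 60 mm dish and grown 24 h. Compound was added at 4 µM for a further 24 h. Cells were harvested with trypsin-EDTA, fixed in ice-cold 70% ethanol 30 min at 4 °C and treated with RNase A 30 min at 37 °C. They were stained with propidium iodide/citrate/Triton X-100 solution and phase distribution was read by flow cytometry.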

[3] = system: MCF7; experiment: Selectivity ratio of IC50 for human HEK cells to IC50 for human MCF7 cells
Outline: (§3)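 Selectivity index was calculated as the MTT IC50 in normal HEK cells divided by the IC50 in the given cancer line.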

[4] = system: HepG2; experiment: Induction of cell cycle arrest in human HepG2 assessed as accumulation at G2/M-phase at 4 uM after 24 hrs by propidium iodide staining based FACS analysis; type: functional; outline: as §2
[5] = system: HeLa; experiment: Cytotoxicity against human HeLa cells after 24 hrs by MTT assay; type: functional, cell-based; outline: as §1
[6] = system: HepG2; experiment: Cytotoxicity against human HepG2 cells at 4 uM after 24 hrs by MTT assay; type: functional, cell-based; outline: as §1
[7] = system: HepG2; experiment: Induction of cell cycle arrest in human HepG2 assessed as accumulation at G0/G1-phase at 4 uM after 24 hrs by propidium iodide staining based FACS analysis; type: functional; outline: as §2
[8] = Cytotoxicity against human HEK cells after 24 hrs by MTT assay; type: cell-based; conditions: HEK293, 24 h
[9] = system: MCF7; experiment: Cytotoxicity against human MCF7 cells after 24 hrs by MTT assay; type: functional, cell-based; conditions: MCF7, 24 h; outline: as §1
[10] = system: HepG2; experiment: Selectivity ratio of IC50 for human HEK cells to IC50 for human HepG2 cells; outline: as §3
[11] = system: HeLa; experiment: Selectivity ratio of IC50 for human HEK cells to IC50 for human HeLa cells; outline: as §3
[12] = system: MCF7; experiment: Cytotoxicity against human MCF7 cells at 4 uM after 24 hrs by MTT assay; type: functional, cell-based; outline: as §1
[13] = system: HepG2; experiment: Cytotoxicity against human HepG2 cells after 24 hrs by MTT assay; type: functional, cell-based; conditions: HepG2, 24 h; outline: as §1

Row | Structure (SMILES) | Activity [1] | Activity [2] | Ratio IC50 [3] | Activity [4] | IC50 [5] | Activity [6] | Activity [7] | IC50 [8] | IC50 [9] | Ratio IC50 [10] | Ratio IC50 [11] | Activity [12] | IC50 [13]
1 | CCOc1ccc2c(c1)sc1nc(-c3ccccc3)c(CN3CCOCC3)n12 | Active | 5.99% | 5 | 20.46% | 5.89 µM | Active | 73.54% | 21 µM | 4.2 µM | 5.97 | 3.57 | Active | 3.52 µM
2 | CCN(CC)CCOc1cccc(-c2cn3c(n2)sc2ccccc23)c1.Cl.Cl | Active | 13.37% | 4.87 | 22.43% | 4.3 µM | Active | 64.19% | 17.5 µM | 3.59 µM | 8.663 | 4.069 | Active | 2.02 µM
3 | Clc1ccc(-c2nc3sc4ccccc4n3c2CN2CCCC2)cc1 | Active | 4.58% | 5.2 | 13.66% | 4.33 µM | Active | 81.75% | 21.2 µM | 4.07 µM | 6.12 | 4.89 | Active | 3.46 µM
4 | Cc1ccc2c(c1)sc1nc(-c3ccccc3)c(CN3CCCC3)n12 | Active | 7.13% | 4.6 | 18.95% | 8.09 µM | Active | 73.97% | 17.5 µM | 3.8 µM | 4.86 | 2.163 | Active | 3.6 µM
